TAAR1 antagonist – human TAAR1 antagonism; CHO RD-HGA16 TAAR1, Fluo-8 calcium fluorescence, antagonist; Q96RJ0; AID 624466; 1.5% of 360,000 active; inhibition, % at 3 µM;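 active = inhibition above a per-plate cutoff, the mean inhibition of test compounds on that plate plus 3 SD, cut at about 49% in these data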;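 also: 0% = DMSO plus EC80 beta-PEA response and 100% = DMSO alone without agonist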
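Test system – hTAAR1-expressing CHO RD-HGA16 cells, Gα16-coupled · Reagent – β-PEA at EC80 concentration, post-compound challenge · Compound dosing – 3 µM, single point · Timing – 140 s kinetic read after compound, 140 s after agonist · Detection – Fluo-8 intracellular calcium dye fluorescence, real-time kinetic reads · Control set – DMSO and EC80 PEA controls · Repeats – n of 1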
M1 ag – agonists of human M1 muscarinic receptor. CHO-K1 hM1, Fluo-8 calcium fluorescence, agonist mode; 0% DMSO, 100% acetylcholine EC100. 0.33% of 360,000 active. P11229. AID 588814. activation, % at 3 µM;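 active = activation above the run's mean compound activation plus 3 SD, cut at about 16% in these data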;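 also: peak over basal fluorescence ratio within a 140 s kinetic read after compound addition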
Target sequence (P11229 whole entry, looked up): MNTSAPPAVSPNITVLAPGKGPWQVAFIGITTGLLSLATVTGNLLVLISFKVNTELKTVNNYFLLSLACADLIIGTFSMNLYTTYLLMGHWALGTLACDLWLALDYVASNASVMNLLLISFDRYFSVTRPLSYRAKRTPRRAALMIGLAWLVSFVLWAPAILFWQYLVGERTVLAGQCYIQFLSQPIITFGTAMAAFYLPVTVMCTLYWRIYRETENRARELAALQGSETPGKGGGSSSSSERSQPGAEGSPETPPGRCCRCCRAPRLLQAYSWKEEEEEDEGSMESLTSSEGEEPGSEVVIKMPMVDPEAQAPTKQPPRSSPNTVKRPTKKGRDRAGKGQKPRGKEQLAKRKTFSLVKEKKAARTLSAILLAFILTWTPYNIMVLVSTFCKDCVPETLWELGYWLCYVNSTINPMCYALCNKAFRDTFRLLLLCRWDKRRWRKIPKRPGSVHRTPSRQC
M1 antag – human CHRM1 antagonism | P11229 | CHO-K1 hM1, Fluo-8 calcium fluorescence, ACh EC80 antagonist | inhibition, % at 3 µM | 1.3% of 360,000 active | AID 588852;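 active = percent inhibition above its own plate's cutoff, namely the mean of that plate's compound wells plus 3 SD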;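 also: peak over basal fluorescence ratio during 140 s after agonist addition; 0% = ACh EC80 plus DMSO and 100% = DMSO alone without agonist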
CHRM1 PAM – potentiates human M1 receptor response to acetylcholine; CHO-K1 hM1, Fluo-8 calcium fluorescence, ACh EC20; 0% = ACh EC20, 100% = maximal ACh; activation, % at 3 µM; 0.088% of 360,000 active; AID 588819; in the data active = activation above about 19%, passing the limit was not always enough
TAAR1 agonist – human TAAR1 agonism | Q96RJ0 | 0.99% of 360,000 active | CHO RD-HGA16 TAAR1, Fluo-8 calcium fluorescence; vehicle wells 0%, saturating PEA agonist 100% | activation, % at 3 µM;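 active = activation above the mean activation of all test compounds in the run plus 3 SD, cut at about 38% in these data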
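Test system: RD-HGA16 (CHO) cells co-expressing Gα16 and hTAAR1 / Benchmarks: DMSO vehicle as 0%, PEA at EC100 as 100% / Repeats: no replicates (n 1) / Measure: % activation from peak over basal fluorescence ratio, DMSO-to-PEA scaled / Timing: 17-24 h plating, Fluo-8 75 min 37 °C, 30 min RT / Technique: kinetic Fluo-8 calcium fluorescence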
Active calls of the source: *; . = no result shown. Rows were chosen to be rich in hits. Some 3.4% of all compounds tested hit in one or more screens of this group.

SMILES	TAAR1 antagonist	M1 ag	M1 antag	CHRM1 PAM	TAAR1 agonist
COc1ccc(NC(=O)c2cc(-c3ccncc3)nc3ccc(Br)cc23)cc1OC	53*	0	19	-6	15
COc1ccc(NC(=O)CCCNC(=O)Cn2cnc3sc(C)c(C)c3c2=O)c(OC)c1	6	0	22*	-9	-1
CCOC(=O)C1(C)CCCCN1C(=O)c1cccnc1 (stereo unspecified)	-20	3	-33	27*	1
COc1ccc(C(=O)NCC2CCN(C(=O)C(=O)c3cccs3)CC2)c(OC)c1	-12	.	.	.	0
CC(C)(C)OC(=O)NCCCC[C@H](NC(=O)c1nc[nH]c1C(=O)N[C@@H](CCCCNC(=O)OC(C)(C)C)C(=O)OC(C)(C)C)C(=O)OC(C)(C)C	39	-2	17	-5	10
COC(=O)c1ccc(CN2CCN(C3CCCCC3)C(CCO)C2)cc1 (stereo unspecified)	-18	-7	60*	-23	1
O=S(=O)(CCN1CCN(C(c2ccccc2)c2ccccc2)CC1)C(F)(F)F	-5	-14	77*	-34	-2
O=C(CO/N=C/c1ccccc1OC(F)F)NCc1ccco1	-19	-1	-53	26*	0
CCc1nc2ccc(C(=O)NCCc3ccccc3OC)cc2nc1CC	11	-4	-16	11	-3
Fc1ccc(CN2CCN(C(c3ccccc3)c3ccccc3)CC2)cc1	-35	-8	36*	-27	6
C=CCn1c(SCCOC)nc2c1c(=O)[nH]c(=O)n2C	-11	-4	-10	6	0
COCC(C)NC(=O)c1ccc(CN2CCc3ccccc3C2)cc1 (stereo unspecified)	-15	-9	65*	-25	0
CCc1ccc(-n2cc(-c3ccc(F)cc3)[n+]3c2SCCC3)cc1	8	-13	52*	-32	4
COC(=O)c1[nH]c2ccc(Cl)cc2c1NC(=O)CCN1CCN(C2CCCCC2)CC1	0	-6	62*	-20	0
CN(Cc1cn(Cc2cccc(C(F)(F)F)c2)nn1)C1CN(Cc2cn(Cc3cccc(C(F)(F)F)c3)nn2)S(=O)(=O)C1 (stereo unspecified)	-7	.	.	.	5
COc1cccc(NC(=O)Cc2csc(NC(=O)Nc3ccccc3OC)n2)c1	56*	-3	8	-3	12
CC(C)CCN1C(=O)c2ccccc2C1c1nnnn1-c1ccc2c(c1)OCCO2 (stereo unspecified)	-1	.	.	.	0
CO/N=C(\CS(=O)(=O)Cc1ccc(OC)cc1)c1ccc(Cl)cc1	24	-5	1	-3	43*
CCCCOCC1CN(Cc2ccccc2OC)S(=O)(=O)c2cc(Cl)ccc2O1 (stereo unspecified)	-3	.	.	.	1
CCN1C(=O)/C(=C/c2ccc(N3CCCC3)cc2)NC1=S	82*	57*	56*	-25	84*
CN(c1ccc(C(=O)Nc2cccc(O)c2)cc1)S(=O)(=O)c1ccccc1	10	-2	-2	1	12
O=C(COc1ccc(Cl)cc1)Nc1ccc(C(=O)NCc2cccnc2)cc1	.	1	8	1	.
CCCn1nnnc1NCc1ccc(F)cc1	16	-7	-8	11	-1
COc1cccc(NC(=O)CN(C)C(=O)c2cn(-c3ccccc3)nc2-c2cccnc2)c1	44	-5	5	-6	12
CC1(C)CC(=O)C2=C(C1)Nc1ccccc1NC2c1cccc(F)c1 (stereo unspecified)	4	-2	-10	12	1
SMILES	TAAR1 antagonist	M1 ag	M1 antag	CHRM1 PAM	TAAR1 agonist
CC(=O)N1CCN(c2ccc(N3CCN(Cc4ccccc4)[C@@H](C)C3)c(C)c2)[C@@H](C)C1	-11	.	.	.	2
CCCC(O)(CCN1CCOCC1)c1ccc(Cl)cc1 (stereo unspecified)	-4	-6	45*	-23	1
CS(=O)(=O)Nc1cccc(NC(=O)c2cccc3c(-c4ccc(F)c(F)c4)coc23)c1	64*	-2	13	-10	1
CCOC(=O)N1CCN(C(=O)c2ccc3c(c2)NC(=O)/C(=C\c2ccc(OC)c(OC)c2)S3)CC1	28	-14	52*	-41	9
CCOC(=O)C1=C(C)N(C)C(C)=C(C(=O)OCC)C1c1ccc(C(=O)OC)cc1	-2	-4	53*	-22	12
O=C(NC(=S)NNC(=O)c1cccs1)c1ccccc1	28	0	19	-4	37

Source: PubChem BioAssay
